System: PC-12
Experiment: Neuroprotective activity in rat PC12 cells assessed as attenuation of oxygen-glucose deprivation-induced cellular damage at 10 uM by MTT assay relative to control
Format: functional
Conditions: not given
In short: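 PC12 cells were seeded at 5×10^3/well for 24 h. OGD insult was low-glucose medium plus 5 mM sodium dithionite for 24 h, given together with 10 µM compound. MTT (5 mg/mL) was added for 4 h and absorbance read at 570 nm. Viability was expressed as % of full-medium control; n = 3.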

Question: With `Cc1c(N2CCN(C)CC2)c(=O)oc2cc(O)cc(OC3CCCCC3)c12` as the molecule, how does the Activity read?
Answer: 36.1%

Question: For `Cc1c(N2CCN(C(=O)C(F)(F)F)CC2)c(=O)oc2cc(O)cc(O)c12`, which Activity is on record?
Answer: 49.3%

Question: With `Cc1c(N2CCN(c3cccc(C(F)(F)F)c3)CC2)c(=O)oc2cc(O)cc(O)c12` as the molecule, how does the Activity read?
Answer: 46.5%

Question: With `Cc1c(N2CCN(C)CC2)c(=O)oc2cc(O)cc(O)c12` as the molecule, how does the Activity read?
Answer: 52.7%

Question: For `Cc1c(N2CCN(Cc3ccccc3)CC2)c(=O)oc2cc(O)cc(O)c12`, which Activity is on record?
Answer: 44.4%

Question: Which Activity does the source give for `Cc1c(N2CCN(C)CC2)c(=O)oc2cc(O)cc(OC3CCN(C)CC3)c12` here?
Answer: 19.9%

Question: For `CCOc1ccc2c(C)c(N3CCN(C)CC3)c(=O)oc2c1`, which Activity is on record?
Answer: 45.6%

Question: Which Activity does the source give for `Cc1c(N2CCN(C)CC2)c(=O)oc2cc(O)cc(OCCc3cccs3)c12` here?
Answer: 39.1%

Question: Which Activity does the source give for `Cc1c(N2CCN(C)CC2)c(=O)oc2cc(O)cc(OCCCNC(=O)OC(C)(C)C)c12` here?
Answer: 15.8%

Question: For `Cc1c(N2CCN(C)CC2)c(=O)oc2cc(O)cc(OC3CCCC3)c12`, which Activity is on record?
Answer: 33.8%

Question: For `Cc1c(N2CCN(C)CC2)c(=O)oc2cc(O)cc(OCCN3CCOCC3)c12`, which Activity is on record?
Answer: 56.9%

Question: Which Activity does the source give for `Cc1cccc(N2CCN(c3c(C)c4c(O)cc(O)cc4oc3=O)CC2)c1C` here?
Answer: 47.1%

Question: For `Cc1c(N2CCN(c3ccc(F)cc3)CC2)c(=O)oc2cc(O)cc(O)c12`, which Activity is on record?
Answer: 47%

Question: For `Cc1c(N2CCN(C)CC2)c(=O)oc2cc(O)cc(OCCN3CCCC3)c12`, which Activity is on record?
Answer: 48.2%

Question: For `CCOc1cc(O)cc2oc(=O)c(N3CCN(C)CC3)c(C)c12`, which Activity is on record?
Answer: 33.9%

Question: For `Cc1c(N2CCN(C)CC2)c(=O)oc2cc(O)cc(OCCN(C)C)c12`, which Activity is on record?
Answer: 61.5%

Question: Which Activity does the source give for `COc1ccc2c(C)c(N3CCN(C)CC3)c(=O)oc2c1` here?
Answer: 43.7%

Question: With `Cc1c(N2CCN(C)CC2)c(=O)oc2cc(O)cc(OCCN3CCCCC3)c12` as the molecule, how does the Activity read?
Answer: 24.9%

Question: For `C=CC(=O)N1CCN(c2c(C)c3c(O)cc(O)cc3oc2=O)CC1`, which Activity is on record?
Answer: 48.3%

Question: Which Activity does the source give for `Cc1c(N2CCN(C)CC2)c(=O)oc2cc(O)cc(OCCc3ccccn3)c12` here?
Answer: 48.2%

Question: With `Cc1c(N2CCN(C(=O)Nc3ccccc3Oc3ccccc3)CC2)c(=O)oc2cc(O)cc(O)c12` as the molecule, how does the Activity read?
Answer: 49.3%

Question: With `Cc1c(N2CCN(C(=O)Nc3ccc(F)cc3)CC2)c(=O)oc2cc(O)cc(O)c12` as the molecule, how does the Activity read?
Answer: 46.3%

Question: With `CCCCOc1cc(O)cc2oc(=O)c(N3CCN(C)CC3)c(C)c12` as the molecule, how does the Activity read?
Answer: 46.2%

Question: Which Activity does the source give for `CCCCNC(=S)N1CCN(c2c(C)c3c(O)cc(O)cc3oc2=O)CC1` here?
Answer: 48.9%

Question: With `Cc1c(N2CCN(C)CC2)c(=O)oc2cc(O)cc(OC(C)C)c12` as the molecule, how does the Activity read?
Answer: 51.8%

Question: For `Cc1c(CCC(=O)N2CCN(C)CC2)c(=O)oc2cc(O)cc(O)c12`, which Activity is on record?
Answer: 46.1%

Question: For `Cc1c(N2CCN(C(c3ccc(F)cc3)c3ccc(F)cc3)CC2)c(=O)oc2cc(O)cc(O)c12`, which Activity is on record?
Answer: 47.8%

Question: With `Cc1c(N2CCN(C(=O)NCc3ccccc3)CC2)c(=O)oc2cc(O)cc(O)c12` as the molecule, how does the Activity read?
Answer: 49.6%

Question: With `Cc1c(N2CCN(C)CC2)c(=O)oc2cc(OCCN3CCCC3)ccc12` as the molecule, how does the Activity read?
Answer: 44.9%

Question: For `Cc1c(N2CCNCC2)c(=O)oc2cc(O)cc(O)c12`, which Activity is on record?
Answer: 46.4%

Question: With `Cc1c(N2CCN(C)CC2)c(=O)oc2cc(O)ccc12` as the molecule, how does the Activity read?
Answer: 44.8%

Question: For `Cc1cc(O)c2c(C)c(N3CCN(C)CC3)c(=O)oc2c1`, which Activity is on record?
Answer: 47.3%

Question: For `CCC(CC)CN1CCN(c2c(C)c3c(O)cc(O)cc3oc2=O)CC1`, which Activity is on record?
Answer: 49.5%

Question: For `CCN1CCN(c2c(C)c3c(O)cc(O)cc3oc2=O)CC1`, which Activity is on record?
Answer: 46.4%

Question: With `Cc1c(N2CCN(C)CC2)c(=O)oc2cc(O)cc(OCc3ccccn3)c12` as the molecule, how does the Activity read?
Answer: 44.2%

System: not listed separately
Experiment: Cytotoxicity against rat PC12 cells assessed as cell proliferation at 10 uM by MTT assay relative to control
Format: cell-based, PC-12
Conditions: read-out: Activity
In short: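 PC12 cells were grown in DMEM with 5% FBS, 5% horse serum and 2 mM glutamine at 37 °C, 5% CO2. They were seeded at 5×10^3 cells/well for 24 h, then exposed to 10 µM compound in full medium. Viability was read by MTT (5 mg/mL, 4 h) at 570 nm as % of control absorbance; n = 3.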

Question: With `Cc1c(N2CCN(C)CC2)c(=O)oc2cc(O)cc(OC3CCCCC3)c12` as the molecule, how does the viability at 10 µM read?
Answer: 177%

Question: For `Cc1c(N2CCN(C(=O)C(F)(F)F)CC2)c(=O)oc2cc(O)cc(O)c12`, which viability at 10 µM is on record?
Answer: 97.4%

Question: Which viability at 10 µM does the source give for `Cc1c(N2CCN(c3cccc(C(F)(F)F)c3)CC2)c(=O)oc2cc(O)cc(O)c12` here?
Answer: 103%

Question: For `Cc1c(N2CCN(C)CC2)c(=O)oc2cc(O)cc(O)c12`, which viability at 10 µM is on record?
Answer: 107%

Question: For `Cc1c(N2CCN(Cc3ccccc3)CC2)c(=O)oc2cc(O)cc(O)c12`, which viability at 10 µM is on record?
Answer: 100%

Question: With `Cc1c(N2CCN(C)CC2)c(=O)oc2cc(O)cc(OC3CCN(C)CC3)c12` as the molecule, how does the viability at 10 µM read?
Answer: 139%

Question: With `CCOc1ccc2c(C)c(N3CCN(C)CC3)c(=O)oc2c1` as the molecule, how does the viability at 10 µM read?
Answer: 101%

Question: Which viability at 10 µM does the source give for `Cc1c(N2CCN(C)CC2)c(=O)oc2cc(O)cc(OCCc3cccs3)c12` here?
Answer: 178%

Question: With `Cc1c(N2CCN(C)CC2)c(=O)oc2cc(O)cc(OCCCNC(=O)OC(C)(C)C)c12` as the molecule, how does the viability at 10 µM read?
Answer: 153%

Question: With `Cc1c(N2CCN(C)CC2)c(=O)oc2cc(O)cc(OC3CCCC3)c12` as the molecule, how does the viability at 10 µM read?
Answer: 181%

Question: Which viability at 10 µM does the source give for `Cc1c(N2CCN(C)CC2)c(=O)oc2cc(O)cc(OCCN3CCOCC3)c12` here?
Answer: 108%

Question: With `Cc1cccc(N2CCN(c3c(C)c4c(O)cc(O)cc4oc3=O)CC2)c1C` as the molecule, how does the viability at 10 µM read?
Answer: 103%

Question: With `Cc1c(N2CCN(c3ccc(F)cc3)CC2)c(=O)oc2cc(O)cc(O)c12` as the molecule, how does the viability at 10 µM read?
Answer: 103%

Question: With `Cc1c(N2CCN(C)CC2)c(=O)oc2cc(O)cc(OCCN3CCCC3)c12` as the molecule, how does the viability at 10 µM read?
Answer: 135%

Question: With `CCOc1cc(O)cc2oc(=O)c(N3CCN(C)CC3)c(C)c12` as the molecule, how does the viability at 10 µM read?
Answer: 167%

Question: Which viability at 10 µM does the source give for `Cc1c(N2CCN(C)CC2)c(=O)oc2cc(O)cc(OCCN(C)C)c12` here?
Answer: 104%

Question: Which viability at 10 µM does the source give for `COc1ccc2c(C)c(N3CCN(C)CC3)c(=O)oc2c1` here?
Answer: 100%

Question: For `Cc1c(N2CCN(C)CC2)c(=O)oc2cc(O)cc(OCCN3CCCCC3)c12`, which viability at 10 µM is on record?
Answer: 144%

Question: Which viability at 10 µM does the source give for `C=CC(=O)N1CCN(c2c(C)c3c(O)cc(O)cc3oc2=O)CC1` here?
Answer: 98.5%

Question: With `Cc1c(N2CCN(C)CC2)c(=O)oc2cc(O)cc(OCCc3ccccn3)c12` as the molecule, how does the viability at 10 µM read?
Answer: 152%

Question: For `Cc1c(N2CCN(C(=O)Nc3ccccc3Oc3ccccc3)CC2)c(=O)oc2cc(O)cc(O)c12`, which viability at 10 µM is on record?
Answer: 97.9%

Question: With `Cc1c(N2CCN(C(=O)Nc3ccc(F)cc3)CC2)c(=O)oc2cc(O)cc(O)c12` as the molecule, how does the viability at 10 µM read?
Answer: 104%

Question: Which viability at 10 µM does the source give for `CCCCOc1cc(O)cc2oc(=O)c(N3CCN(C)CC3)c(C)c12` here?
Answer: 197%

Question: Which viability at 10 µM does the source give for `CCCCNC(=S)N1CCN(c2c(C)c3c(O)cc(O)cc3oc2=O)CC1` here?
Answer: 103%

Question: Which viability at 10 µM does the source give for `Cc1c(N2CCN(C)CC2)c(=O)oc2cc(O)cc(OC(C)C)c12` here?
Answer: 119%

Question: Which viability at 10 µM does the source give for `Cc1c(CCC(=O)N2CCN(C)CC2)c(=O)oc2cc(O)cc(O)c12` here?
Answer: 97.5%

Question: Which viability at 10 µM does the source give for `Cc1c(N2CCN(C(c3ccc(F)cc3)c3ccc(F)cc3)CC2)c(=O)oc2cc(O)cc(O)c12` here?
Answer: 102%

Question: Which viability at 10 µM does the source give for `Cc1c(N2CCN(C(=O)NCc3ccccc3)CC2)c(=O)oc2cc(O)cc(O)c12` here?
Answer: 102%

Question: For `Cc1c(N2CCN(C)CC2)c(=O)oc2cc(OCCN3CCCC3)ccc12`, which viability at 10 µM is on record?
Answer: 104%

Question: With `Cc1c(N2CCNCC2)c(=O)oc2cc(O)cc(O)c12` as the molecule, how does the viability at 10 µM read?
Answer: 96.3%

Question: With `Cc1c(N2CCN(C)CC2)c(=O)oc2cc(O)ccc12` as the molecule, how does the viability at 10 µM read?
Answer: 99%

Question: With `Cc1cc(O)c2c(C)c(N3CCN(C)CC3)c(=O)oc2c1` as the molecule, how does the viability at 10 µM read?
Answer: 99.5%

Question: For `CCC(CC)CN1CCN(c2c(C)c3c(O)cc(O)cc3oc2=O)CC1`, which viability at 10 µM is on record?
Answer: 102%

Question: With `CCN1CCN(c2c(C)c3c(O)cc(O)cc3oc2=O)CC1` as the molecule, how does the viability at 10 µM read?
Answer: 101%

Question: With `Cc1c(N2CCN(C)CC2)c(=O)oc2cc(O)cc(OCc3ccccn3)c12` as the molecule, how does the viability at 10 µM read?
Answer: 116%

— ChEMBL document CHEMBL2417530, “Coumarin derivatives protect against ischemic brain injury in rats” (Eur J Med Chem, 2013)
